Test results taken from ChEMBL document CHEMBL4680370, “Discovery of Novel Small-Molecule FAK Activators Promoting Mucosal Healing” (ACS Med Chem Lett, 2021).
Where “and” joins values, the source holds several entries; their conditions need not be identical. Equal values may be shown once. Calls of active or inactive are those of the source. The rule behind the calls is not given here.

Columns and labels:
[1] = molecular target: Focal adhesion kinase 1 (Homo sapiens) (UniProt Q05397); test: Activation of FAK in human Caco-2 cells assessed as fold increase in FAK Tyr397 phosphorylation at 10 nM incubated for 1 hr by Western blot analysis relative to control; format: cell-based; conditions: filed as activator
Chain of Focal adhesion kinase 1 (Homo sapiens) (Q05397 2-1052 limits assumed): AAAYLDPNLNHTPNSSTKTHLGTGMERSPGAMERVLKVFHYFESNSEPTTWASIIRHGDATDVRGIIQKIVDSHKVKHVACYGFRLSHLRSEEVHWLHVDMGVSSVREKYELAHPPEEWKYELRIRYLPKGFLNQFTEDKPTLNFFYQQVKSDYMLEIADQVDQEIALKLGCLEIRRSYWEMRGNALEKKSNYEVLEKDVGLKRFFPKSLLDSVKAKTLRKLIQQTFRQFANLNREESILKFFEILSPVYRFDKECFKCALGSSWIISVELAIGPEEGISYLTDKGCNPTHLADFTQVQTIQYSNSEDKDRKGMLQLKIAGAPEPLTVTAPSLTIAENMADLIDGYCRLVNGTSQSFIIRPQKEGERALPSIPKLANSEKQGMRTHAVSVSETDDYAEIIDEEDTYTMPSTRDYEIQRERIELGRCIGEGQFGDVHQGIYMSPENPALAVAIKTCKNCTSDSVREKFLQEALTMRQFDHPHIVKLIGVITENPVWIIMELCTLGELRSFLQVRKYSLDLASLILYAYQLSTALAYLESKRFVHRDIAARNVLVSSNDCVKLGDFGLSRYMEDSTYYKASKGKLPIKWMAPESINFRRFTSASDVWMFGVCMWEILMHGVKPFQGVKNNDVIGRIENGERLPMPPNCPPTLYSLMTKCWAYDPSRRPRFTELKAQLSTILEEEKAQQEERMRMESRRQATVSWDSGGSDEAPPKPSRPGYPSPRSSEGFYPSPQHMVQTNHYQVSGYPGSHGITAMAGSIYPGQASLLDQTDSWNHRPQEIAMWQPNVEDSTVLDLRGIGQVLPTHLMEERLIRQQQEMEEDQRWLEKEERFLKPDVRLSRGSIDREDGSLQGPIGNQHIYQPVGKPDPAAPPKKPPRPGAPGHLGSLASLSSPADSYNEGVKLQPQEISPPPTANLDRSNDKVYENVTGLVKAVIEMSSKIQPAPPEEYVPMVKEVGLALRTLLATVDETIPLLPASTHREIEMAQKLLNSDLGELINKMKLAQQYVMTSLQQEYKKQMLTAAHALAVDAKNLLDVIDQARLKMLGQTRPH
Method in brief: (§1)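 Caco-2 cells were exposed to compound at 10 nM, with DMSO vehicle as control. At least eight separate experiments were run and the data pooled, reported as mean ± standard error.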

[2] = molecular target: Focal adhesion kinase 1 (Homo sapiens) (UniProt Q05397); test: Activation of FAK in human Caco-2 cells assessed as increase in FAK Tyr397 phosphorylation at 10 nM incubated for 1 hr by Western blot analysis; format: cell-based; conditions: filed as activator; method in brief: as §1
[3] = molecular target: Focal adhesion kinase 1 (Homo sapiens) (UniProt Q05397); test: Activation of FAK in human Caco-2 cells assessed as increase in FAK Tyr397 phosphorylation incubated for 1 hr by Western blot analysis; format: cell-based; conditions: filed as activator, dose 10-1000 nM
[4] = system: Caco-2; test: Induction of wound closure in human Caco-2 cells at 10 nM in presence of hydroxyurea measured upto 24 hrs by inverted light microscopy based wound healing assay; format: functional, cell-based; conditions: time hrs <=24
[5] = Tmax in C57BL/6 mouse at 900 ug/kg, ip measured upto 12 hrs by LC-MS/MS analysis; format: ADME, organism-based; conditions: in vivo, 0.9 mg/kg, dose 900 µg/kg
Method in brief: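 Single intraperitoneal dose of 900 μg/kg in C57BL/6 mice. Compound was first dissolved in DMSO, then diluted in 100 μL normal saline (final DMSO 2.5% in the injected solution). Plasma concentration was followed over time after dosing.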

[6] = Toxicity in C57BL/6 mouse assessed as body weight at 900 ug/kg, ip administered for every 6 hrs for 3 days and measured on day 4 (reference value: 9.16 +/- 0.62 %); format: organism-based; conditions: in vivo, 0.9 mg/kg, dose 900 µg/kg
[7] = system: Mus musculus; test: Antiinflammatory activity against ischemic jejunal ulcer C57BL/6J mouse model assessed as ulcer area at 900 ug/kg, ip administered for every 6 hrs for 3 days and measured on day 4 by imaging analysis (reference value: 3.26 +/- 0.47 mm2); conditions: dose 900 µg/kg; time 4 day

Compound	fold change (FC) [1]	Activity [2]	Activity [3]	Activity [4]	further results
CC1CN(c2ccc(C(F)(F)F)cc2NC(=O)N2CCCC2c2ccncc2)CC(C)O1 (centres undefined)	1	–	–	–	–
O=C(Nc1cc(C(F)(F)F)ccc1N1CCOCC1)N1CCCC1c1ccncc1 (centres undefined)	1.5 and 1	Active	Dose-dependent effect	Active	Tmax [5]: 1 h; Activity [6]: 6.33%; Activity [7]: 1.57 mm2
CN(C)C(CNC(=O)Nc1cc(C(F)(F)F)ccc1N1CCOCC1)c1ccccc1 (centres undefined)	1	–	–	–	–
O=C(Nc1cc(C(F)(F)F)ccc1N1CCS(=O)(=O)CC1)N1CCCC1c1ccncc1 (centres undefined)	1	–	–	–	–
COc1ccc(C(CNC(=O)Nc2cc(C(F)(F)F)ccc2N2CCOCC2)N(C)C)cc1 (centres undefined)	1.4	Active	Dose-dependent effect	Active	–
CN1CCN(c2ccc(C(F)(F)F)cc2NC(=O)N2CCCC2c2ccncc2)CC1 (centres undefined)	0.9	–	–	–	–
O=C(Nc1cc(C(F)(F)F)ccc1N1CCOCC1)N1CCCC1C1CCCCC1 (centres undefined)	–	Active	Dose-dependent effect	Active	–

Second part, led by results:

fold change (FC) [1]	Activity [2]	Activity [3]	Compound	Activity [4]	further results
1.4	Active	Dose-dependent effect	O=C(Nc1cc(C(F)(F)F)ccc1N1CCOCC1)N1CCCC1c1ccccc1 (centres undefined)	Active	–
1.1	–	–	O=C(Nc1cc(C(F)(F)F)ccc1N1CCOCC1)N1CCCC1c1ccc(O)cc1 (centres undefined)	–	–
1.1	–	–	O=C(Nc1ccccc1N1CCOCC1)N1CCCC1c1ccncc1 (centres undefined)	–	–
